Laboratory results published in ChEMBL document CHEMBL3612034, “Synthesis of bicoumarin thiophosphate derivatives as steroid sulfatase inhibitors” (Eur J Med Chem, 2015).
Activity calls are given as the source filed them. The calls are words filed in the database; no cut-off is given here.

Tests used:
Steryl-sulfatase [1] = target: T1, Steryl-sulfatase (Homo sapiens, UniProt P08842); experiment: Inhibition of human placenta STS using NPS as substrate after 15 mins by microplate reader analysis
T1 sequence (P08842 whole entry): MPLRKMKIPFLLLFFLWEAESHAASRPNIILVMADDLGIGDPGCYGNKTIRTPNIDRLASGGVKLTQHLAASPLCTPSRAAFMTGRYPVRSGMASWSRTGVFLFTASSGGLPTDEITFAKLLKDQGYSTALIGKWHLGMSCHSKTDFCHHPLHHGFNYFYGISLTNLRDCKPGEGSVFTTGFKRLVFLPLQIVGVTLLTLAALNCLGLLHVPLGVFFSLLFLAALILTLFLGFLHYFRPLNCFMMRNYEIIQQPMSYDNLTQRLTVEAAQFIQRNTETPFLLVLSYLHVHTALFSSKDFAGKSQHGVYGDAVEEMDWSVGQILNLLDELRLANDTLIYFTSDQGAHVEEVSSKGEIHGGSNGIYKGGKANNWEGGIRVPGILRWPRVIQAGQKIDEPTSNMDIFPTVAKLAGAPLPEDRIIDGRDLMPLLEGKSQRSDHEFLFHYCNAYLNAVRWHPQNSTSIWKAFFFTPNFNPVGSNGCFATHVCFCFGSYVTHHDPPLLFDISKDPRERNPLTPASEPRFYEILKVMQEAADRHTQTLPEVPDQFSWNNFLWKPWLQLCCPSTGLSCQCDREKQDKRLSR
How it was run: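 Enzyme: STS extracted from human placenta and purified by multi-step chromatography. Each reaction held 20 mM Tris-HCl pH 7.4, 3 mM p-nitrophenyl sulfate (NPS), 5 U enzyme and graded inhibitor concentrations, and ran 15 min at 37 °C. Stopped with 1 M NaOH; released p-nitrophenol read at 405 nm. IC50 fitted from triplicate measurements.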

[2] = target: T2, Steryl-sulfatase (Homo sapiens) (UniProt P08842); experiment: Irreversible inhibition of human placenta STS at 100 uM preincubated for 30 mins in standard condition followed by exchange of reaction environment
T2 sequence (whole entry): T1 sequence (P08842 whole entry)
How it was run: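 Purified human placental STS was run under standard assay conditions (Tris-HCl pH 7.4, NPS substrate, 37 °C) with inhibitor present. Restored enzyme activity was then measured the same way, by p-nitrophenol absorbance at 405 nm after an NaOH stop. Basal and restored activities were compared to tell reversible from irreversible inhibition.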

Steryl-sulfatase [3] = target: T1, Steryl-sulfatase; experiment: Inhibition of human placenta STS
How it was run: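 Human placental STS purified to homogeneity by multi-step chromatography. Each reaction used 5 U enzyme, 20 mM Tris-HCl pH 7.4, 3 mM p-nitrophenyl sulfate (NPS) and a range of inhibitor concentrations, for 15 min at 37 °C. NaOH stopped the reaction, and released p-nitrophenol was read at 405 nm. IC50 came from the dose-response curve, run in triplicate.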

Steryl-sulfatase [4] = target: T1, Steryl-sulfatase; experiment: Inhibition of recombinant human STS transfected in CHO cells using MUS as substrate after 30 mins by fluorescence assay; type: cell-based
[5] = target: T2, Steryl-sulfatase (Homo sapiens); experiment: Reversible inhibition of human placenta STS at 100 uM preincubated for 30 mins in standard condition followed by exchange of reaction environment
How it was run: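 Reversibility test: the standard placental STS/NPS assay (Tris-HCl pH 7.4, 37 °C) was run with compound at a single fixed concentration. Enzyme activity was then measured again after restoration by the same p-nitrophenol absorbance read-out at 405 nm. Basal and restored activities were compared.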

`COP(=S)(Oc1ccc2c3c(c(=O)oc2c1)CCCCC3)Oc1ccc2c3c(c(=O)oc2c1)CCCCC3` was tested, and the IC50 (Steryl-sulfatase [1]) was 6.77 µM and the inhibition [2] was “Active”.

`O=c1oc2cc(OP(O)(=S)Oc3ccc4c5c(c(=O)oc4c3)CCC5)ccc2c2c1CCC2` gave an IC50 (Steryl-sulfatase [1]) of 26.9 µM.

With `O=c1oc2cc(OP(O)(=S)Oc3ccc4c5c(c(=O)oc4c3)CCCCC5)ccc2c2c1CCCCC2` the IC50 (Steryl-sulfatase [1]) was 5.51 µM.

For `O=c1oc2cc(OP(=S)(Cl)Oc3ccc4c5c(c(=O)oc4c3)CCC5)ccc2c2c1CCC2`, the IC50 (Steryl-sulfatase [1]) was 33.8 µM.

`COP(=S)(Oc1ccc2c3c(c(=O)oc2c1)CCC3)Oc1ccc2c3c(c(=O)oc2c1)CCC3` showed an IC50 (Steryl-sulfatase [1]) of 75 µM.

For `NP(=S)(Oc1ccc2c3c(c(=O)oc2c1)CCCC3)Oc1ccc2c3c(c(=O)oc2c1)CCCC3`, the IC50 (Steryl-sulfatase [1]) was 110 µM.

In the case of `O=c1oc2cc(OP(=S)(Cl)Oc3ccc4c5c(c(=O)oc4c3)CCCCC5)ccc2c2c1CCCCC2`, the IC50 (Steryl-sulfatase [1]) is reported as 7.04 µM.

`O=c1oc2cc(OP(=S)(Cl)Oc3ccc4c5c(c(=O)oc4c3)CCCC5)ccc2c2c1CCCC2` was tested, and the IC50 (Steryl-sulfatase [1]) was 7.76 µM and the inhibition [2] was “Active”.

`NS(=O)(=O)Oc1ccc2c(c1)OC(O)C1=C2CCCCC1` (configuration not stated) gave an IC50 (Steryl-sulfatase [3]) of 0.008 µM.

Work on `COP(=S)(Oc1ccc2c3c(c(=O)oc2c1)CCCC3)Oc1ccc2c3c(c(=O)oc2c1)CCCC3` yielded an IC50 (Steryl-sulfatase [1]) of 14.8 µM.

For `CC(C)N(C(=O)C1=CC[C@H]2[C@@H]3CCc4cc(OS(N)(=O)=O)ccc4[C@H]3CC[C@]12C)C(C)C`, the IC50 (Steryl-sulfatase [4]) was 0.004 µM.

For `NP(=S)(Oc1ccc2c3c(c(=O)oc2c1)CCCCC3)Oc1ccc2c3c(c(=O)oc2c1)CCCCC3`, the IC50 (Steryl-sulfatase [1]) was 88.8 µM.

In the case of `O=c1oc2cc(OP(O)(=S)Oc3ccc4c5c(c(=O)oc4c3)CCCC5)ccc2c2c1CCCC2`, the inhibition [5] is reported as “Active” and the IC50 (Steryl-sulfatase [1]) is reported as 0.86 µM.

`NP(=S)(Oc1ccc2c3c(c(=O)oc2c1)CCC3)Oc1ccc2c3c(c(=O)oc2c1)CCC3` gave an IC50 (Steryl-sulfatase [1]) of 74.3 µM.
